Measurements collected from several papers.
Protocols differ between the studies behind these lines.
CYP3A7: Cytochrome P450 3A7 (CYP3A7, Homo sapiens, UniProt P24462)

Cc1ccc(Cn2cc(C(=O)NN)c(=O)c3cc(Oc4ccccc4)ccc32)cc1  compound remaining (metabolic stability; male rat, liver microsomes; 1 µM, 30 min): > 99%
C=C[C@@H]1C[C@]1(NC(=O)[C@@H]1C[C@@H](Oc2ncc(OC)c3ccc(Cl)cc23)CN1C(=O)[C@@H](NC(=O)OC(C)(C)C)C(C)(C)C)C(=O)NS(=O)(=O)C1CC1  inhibition (CYP3A7; enzyme activity, inhibitor, fluorescence; 20 µM, 10 min, pH 7.4): ≥ 50%
O=[N+]([O-])c1ccccc1/C=N/c1c(-c2ccccc2)nc2ccc(Cl)cn12  CC50 (MT4; cell growth or viability, MTT; 5 days): > 125 µg/mL
N#Cc1cnn2c(NC3CC(F)(F)C3)cc(Nc3cccc(-n4cnnc4)c3)nc12  compound remaining (metabolic stability; male CD-1 mouse, liver microsomes; 5 µM, 30 min, pH 7.4): 75%
COc1c(-c2ccc3cc(NS(C)(=O)=O)ccc3c2)cc(-n2ccc(=O)[nH]c2=O)cc1C(C)(C)C  inhibition (CYP3A7; enzyme activity, inhibitor, fluorescence; 20 µM, 10 min, pH 7.4): ≥ 50%
CCN(CCN)c1ccc(Nc2cc(NC3CC3)n3ncc(C#N)c3n2)cc1-n1cnnc1  compound remaining (metabolic stability; male CD-1 mouse, liver microsomes; 5 µM, 30 min, pH 7.4): 92%
N#C[C@@]12C[C@@H]1[C@@H](n1cnc3c(N[C@@H](C4CCC4)C4CC4)nc(I)nc31)[C@H](O)[C@@H]2O  compound remaining (metabolic stability; mouse, liver microsomes; 1 h): 72.6%
O=c1[nH]cnc2c1ncn2[C@H]1CC[C@@H](CO)O1  CC50 (MT4; cell growth or viability, MTT; 5 days): > 50 µg/mL
COC[C@H]1C[C@@H](c2ncc(-c3ccc4c(c3)COc3cc5c(ccc6nc([C@@H]7CC[C@H](C)N7C(=O)[C@@H](NC(=O)OC)C(C)C)[nH]c65)cc3-4)[nH]2)N(C(=O)[C@H](NC(=O)OC)c2ccccc2)C1  inhibition (CYP3A7; enzyme activity, inhibitor, fluorescence; 20 µM, 10 min, pH 7.4): ≥ 50%
O=[N+]([O-])c1ccc(/C=N/c2c(-c3ccccc3)nc3ccc(Cl)cn23)cc1  CC50 (MT4; cell growth or viability, MTT; 5 days): > 125 µg/mL
N#Cc1cnn2c(Nc3cn(CCN4CCOCC4)cn3)cc(Nc3cccc(-n4cnnc4)c3)nc12  compound remaining (metabolic stability; male CD-1 mouse, liver microsomes; 5 µM, 30 min, pH 7.4): 81%
COC(=O)N[C@H](C(=O)N1CC2(CC2)C[C@H]1c1ncc(-c2ccc3c(c2)C(F)(F)c2cc(-c4ccc5nc([C@@H]6[C@H]7CC[C@H](C7)N6C(=O)[C@@H](NC(=O)OC)C(C)C)[nH]c5c4)ccc2-3)[nH]1)C(C)C  inhibition (CYP3A7; enzyme activity, inhibitor, fluorescence; 20 µM, 10 min, pH 7.4): ≥ 50%
